According to ChEMBL document CHEMBL1127636, “The development of cyclic sulfolanes as novel and high-affinity P2 ligands for HIV-1 protease inhibitors” (J Med Chem, 1994):
pIC50: −log10 of the molar value.

What was measured:
[1] = system: Human immunodeficiency virus 1; assay: Inhibition of HIV-1 in MT-4 human T-lymphoid cells infected with IIIb isolate; assay type: functional; details: Human immunodeficiency virus 1, T-lymphoid; read-out: CIC95
How it was run: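 Unless otherwise indicated, each value is from a single determination (n = 1).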

[2] = target: Human immunodeficiency virus type 1 protease (Human immunodeficiency virus 1, UniProt Q72874); assay: Inhibitory activity against HIV-1 protease

| SMILES | IC95 [1] [nM] | pIC50 [2] |
| --- | --- | --- |
| C[C@@H]1[C@H](OC(=O)N[C@@H](Cc2ccccc2)[C@H](O)CN2C[C@H]3CCCC[C@H]3C[C@H]2C(=O)NC(C)(C)C)CCS1(=O)=O | 200 | – |
| C[C@@H]1C[C@H](OC(=O)N[C@@H](Cc2ccccc2)[C@H](O)CN2C[C@H]3CCCC[C@H]3C[C@H]2C(=O)NC(C)(C)C)CS1(=O)=O | > 400 | 7.09 |
| CCC[C@@H]1[C@H](OC(=O)N[C@@H](Cc2ccccc2)[C@H](O)CN2C[C@H]3CCCC[C@H]3C[C@H]2C(=O)NC(C)(C)C)CCS1(=O)=O | 800 | 7.70 |
| CC(C)(C)NC(=O)[C@@H]1C[C@@H]2CCCC[C@@H]2CN1C[C@@H](O)[C@H](Cc1ccccc1)NC(=O)O[C@H]1CCS(=O)(=O)[C@H]1C1CCCC1 | 400 | 8.21 |
| CC(C)(C)NC(=O)[C@@H]1C[C@@H]2CCCC[C@@H]2CN1C[C@@H](O)[C@H](Cc1ccccc1)NC(=O)OC1CS(=O)(=O)C1 | – | 6.98 |
| CC(C)(C)NC(=O)[C@@H]1C[C@@H]2CCC[C@@H]2CN1C[C@@H](O)[C@H](Cc1ccccc1)NC(=O)O[C@H]1CCS(=O)(=O)C1 | > 200 | 7.95 |
| CC(C)(C)NC(=O)[C@@H]1C[C@@H]2CCCC[C@@H]2CN1C[C@@H](O)[C@H](Cc1ccccc1)NC(=O)O[C@H]1CCS(=O)(=O)C1 | 364 | 7.12 |
| C[C@@H]1CS(=O)(=O)C[C@@H]1OC(=O)N[C@@H](Cc1ccccc1)[C@H](O)CN1C[C@H]2CCCC[C@H]2C[C@H]1C(=O)NC(C)(C)C | 800 | 6.67 |
| CC[C@H]1[C@@H](OC(=O)N[C@@H](Cc2ccccc2)[C@H](O)CN2C[C@H]3CCCC[C@H]3C[C@H]2C(=O)NC(C)(C)C)CCS1(=O)=O | 400 | – |
| C[C@H]1CS(=O)(=O)C[C@H]1OC(=O)N[C@@H](Cc1ccccc1)[C@H](O)CN1C[C@H]2CCCC[C@H]2C[C@H]1C(=O)NC(C)(C)C | 800 | 7.15 |
| CC(C)(C)NC(=O)[C@@H]1C[C@@H]2CCCC[C@@H]2CN1C[C@@H](O)[C@H](Cc1ccccc1)NC(=O)O[C@@H]1CCS(=O)(=O)[C@@H]1C1CCCC1 | 1500 | 7.65 |
| CC(C)[C@H]1[C@@H](OC(=O)N[C@@H](Cc2ccccc2)[C@H](O)CN2C[C@H]3CCCC[C@H]3C[C@H]2C(=O)NC(C)(C)C)CCS1(=O)=O | 200 | – |
| C[C@@H]1OCC[C@@H]1OC(=O)N[C@@H](Cc1ccccc1)[C@H](O)CN1C[C@H]2CCCC[C@H]2C[C@H]1C(=O)NC(C)(C)C | 400 | – |
| C[C@H]1OCC[C@H]1OC(=O)N[C@@H](Cc1ccccc1)[C@H](O)CN1C[C@H]2CCCC[C@H]2C[C@H]1C(=O)NC(C)(C)C | 1600 | – |
| CC(C)(C)NC(=O)[C@@H]1C[C@@H]2CCCC[C@@H]2CN1C[C@@H](O)[C@H](Cc1ccccc1)NC(=O)O[C@H]1CCOC1 | 800 | – |
| CC(C)(C)NC(=O)[C@@H]1C[C@@H]2CCCC[C@@H]2CN1C[C@@H](O)[C@H](Cc1ccccc1)NC(=O)O[C@H]1CCSC1 | – | 6.88 |
| CC(C)(C)NC(=O)[C@@H]1C[C@@H]2CCCC[C@@H]2CN1C[C@@H](O)[C@H](Cc1ccccc1)NC(=O)O[C@H]1CCCS(=O)(=O)C1 | – | 5.76 |
| CC(C)(C)NC(=O)[C@@H]1C[C@@H]2CCCC[C@@H]2CN1C[C@@H](O)[C@H](Cc1ccccc1)NC(=O)O[C@@H]1CCCS(=O)(=O)C1 | – | 5.68 |
| CC(C)(C)NC(=O)[C@@H]1C[C@@H]2CCCC[C@@H]2CN1C[C@@H](O)[C@H](Cc1ccccc1)NC(=O)O[C@@H]1CCSC1 | – | 6.66 |
| CC[C@@H]1[C@H](OC(=O)N[C@@H](Cc2ccccc2)[C@H](O)CN2C[C@H]3CCCC[C@H]3C[C@H]2C(=O)NC(C)(C)C)CCS1(=O)=O | 800 | – |
| CC(C)(C)NC(=O)[C@@H]1C[C@@H]2CCC[C@@H]2CN1C[C@@H](O)[C@H](Cc1ccccc1)NC(=O)O[C@H]1CCOC1 | 400 | 7.21 |
| CC(C)(C)NC(=O)[C@@H]1C[C@@H]2CCCC[C@@H]2CN1C[C@@H](O)[C@H](Cc1ccccc1)NC(=O)O[C@@H]1CCS(=O)(=O)C1 | > 800 | – |
| CCCC[C@@H]1[C@H](OC(=O)N[C@@H](Cc2ccccc2)[C@H](O)CN2C[C@H]3CCCC[C@H]3C[C@H]2C(=O)NC(C)(C)C)CCS1(=O)=O | 800 | 7.34 |
| CCCC[C@H]1[C@@H](OC(=O)N[C@@H](Cc2ccccc2)[C@H](O)CN2C[C@H]3CCCC[C@H]3C[C@H]2C(=O)NC(C)(C)C)CCS1(=O)=O | 400 | 7.83 |
| C[C@H]1[C@@H](OC(=O)N[C@@H](Cc2ccccc2)[C@H](O)CN2C[C@H]3CCC[C@H]3C[C@H]2C(=O)NC(C)(C)C)CCS1(=O)=O | 100 | 7.90 |
| CC(C)[C@@H]1[C@H](OC(=O)N[C@@H](Cc2ccccc2)[C@H](O)CN2C[C@H]3CCCC[C@H]3C[C@H]2C(=O)NC(C)(C)C)CCS1(=O)=O | 50 | 8.46 |
| C[C@H]1C[C@@H](OC(=O)N[C@@H](Cc2ccccc2)[C@H](O)CN2C[C@H]3CCCC[C@H]3C[C@H]2C(=O)NC(C)(C)C)CS1(=O)=O | – | 5.80 |
| C[C@H]1[C@@H](OC(=O)N[C@@H](Cc2ccccc2)[C@H](O)CN2C[C@H]3CCCC[C@H]3C[C@H]2C(=O)NC(C)(C)C)CCS1(=O)=O | 200 | – |
| CC(C)[C@@H]1[C@H](OC(=O)N[C@@H](Cc2ccccc2)[C@H](O)CN2C[C@H]3CCC[C@H]3C[C@H]2C(=O)NC(C)(C)C)CCS1(=O)=O | 100 | 8.52 |
| CCC[C@H]1[C@@H](OC(=O)N[C@@H](Cc2ccccc2)[C@H](O)CN2C[C@H]3CCCC[C@H]3C[C@H]2C(=O)NC(C)(C)C)CCS1(=O)=O | 400 | 8.21 |
